KCNK9 inh = inhibitors of human KCNK9 two-pore domain potassium channel. hit rate 1.2% among 310,000. AID 488922. B-score at 10 µM. HEK293 KCNK9, FluxOR thallium flux fluorescence; hits give low values;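 active = ratio B-score over 3 SD below the library mean, with starting fluorescence within 5 SD of its mean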;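 note: negative B-score means less thallium flux so channel inhibition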
KCNQ1 inh = human KCNQ1 channel inhibition | P51787 | CHO-K1 KCNQ1, FluxOR thallium flux fluorescence; hits give high values | B-score at 10 µM | hit rate 1.3% among 310,000;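 active = compounds whose thallium flux B-score, printed positive for inhibition, exceeds three library SD while starting fluorescence stays within three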;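 note: channel opened by potassium depolarization with thallium stimulus after 20 min compound exposure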
KCNQ1 pot = potentiates or activates the human KCNQ1 potassium channel. P51787. CHO-K1 KCNQ1, thallium flux FluxOR fluorescence; hits give high values. B-score at 10 µM. hit rate 0.35% among 310,000. AID 2648;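 active = fluorescence ratio B-score, a plate-corrected score, at least three library SD, with initial intensity B-score within 5 SD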
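Medium – assay buffer, equal DMSO in all wells · Material – CHO-K1 cell line with stable KCNQ1 potassium channel expression · Signal – kinetic FluxOR thallium fluorescence, 10-s 1-Hz baseline, 110-s post-stimulus read · Compound – single concentration per compound, DMSO matched to controls · Schedule – 37 °C overnight plating, 90-min dark dye load, 20-min compound pretreatment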
hERG protect = compounds protecting human hERG from proarrhythmic drug block; activation (rescue from dofetilide block), less the hit threshold, % at 10 µM; CHO-hERG, FluxOR thallium flux, dofetilide IC70 present; hit rate 0.51% among 310,000; Q12809;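 active = activation above the mean of controls blocked by dofetilide plus 5 SD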;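 note: thallium influx through hERG after potassium depolarization seen as dye fluorescence rise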
KCNK3 inh = human KCNK3 channel inhibition, primary screen. O14649. CHO-KCNK3 thallium flux, FluxOR fluorescence; hits give low values. B-score at 10 µM. hit rate 0.84% among 340,000. AID 602410;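 active = B-score under library mean minus 4 SD, starting fluorescence ratio at most library mean plus 5 SD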;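 note: more negative B-score means stronger inhibition of thallium flux through KCNK3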
Kir21 block = Kir2.1 (mouse) channel inhibition | AID 1672 | B-score at 10 µM | hit rate 0.85% among 310,000 | HEK293-Kir2.1, FluxOR thallium flux fluorescence; hits give low values;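 active = fluorescence ratio B-score at or below minus 3 SD of library scores, with starting-brightness B-score within 2 SD, cut at about -4.2 in these data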;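 note: channel flux triggered by added potassium and thallium sulfate stimulus; B-score of peak minus minimum fluorescence over baseline after thallium stimulus; more negative B-score means stronger Kir2.1 block with less thallium influx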
Target sequence (P35561 whole entry, looked up): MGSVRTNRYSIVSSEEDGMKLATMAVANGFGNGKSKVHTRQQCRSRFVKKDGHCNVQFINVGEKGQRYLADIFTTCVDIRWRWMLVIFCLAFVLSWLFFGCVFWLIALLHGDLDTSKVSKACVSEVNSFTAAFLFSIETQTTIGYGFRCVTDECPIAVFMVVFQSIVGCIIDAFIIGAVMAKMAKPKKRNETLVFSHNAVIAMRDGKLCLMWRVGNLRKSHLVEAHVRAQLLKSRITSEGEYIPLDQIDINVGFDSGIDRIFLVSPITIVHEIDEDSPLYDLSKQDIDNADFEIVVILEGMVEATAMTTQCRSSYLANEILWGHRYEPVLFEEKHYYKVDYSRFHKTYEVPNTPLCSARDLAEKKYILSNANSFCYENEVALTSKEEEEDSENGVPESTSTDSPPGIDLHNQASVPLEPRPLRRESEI
KCNK9 block conf = confirmation of human KCNK9 potassium channel inhibitors; shares compounds with KCNK9 inh; HEK293 KCNK9 cells, FluxOR thallium flux fluorescence; inhibition, % at 10 µM; hit rate 43% among 4,900; AID 492992;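 active = thallium signal inhibited by more than 5 SD of the compound-free buffer control wells, on both duplicate plates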;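 note: 0% = assay buffer control wells without compound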
Kir2-1 spec = tests whether KCNK9 modulators also affect mouse Kir2.1; shares compounds with KCNK9 inh; inhibition, % at 10 µM; AID 492993; Kir2.1 cells, FluxOR thallium flux fluorescence; hit rate 4% among 4,900;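 active = thallium signal drop more than 5 SD beyond the mean of the no-compound control wells, seen in both duplicate plates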;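 note: signal is fluorescence rise after thallium addition divided by baseline fluorescence; plate controls were assay buffer only for no effect and full block by chlorpromazine control for full effect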
HEK293 Tl ctr = non-induced cell nonspecific activity of KCNK9 modulators; AID 492997; inhibition, % at 10 µM; non-induced KCNK9-HEK293, FluxOR thallium flux; shares compounds with KCNK9 inh; hit rate 40% among 4,900;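 active = thallium signal drop beyond 5 SD of the untreated control mean, on both duplicate plates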;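 note: plate controls were buffer only IC0 wells for no effect and SID17386958 at its maximal inhibitory level for full effect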
Active calls of the source: *; i = inactive; x = no result shown. The list is not random: actives were taken first. Their share in the collection is about 3.8%.

SMILES	KCNK9 inh	KCNQ1 inh	KCNQ1 pot	hERG protect	KCNK3 inh	Kir21 block	KCNK9 block conf	Kir2-1 spec	HEK293 Tl ctr
COC(=O)c1cc2c(ccn2-c2ccc(F)cc2)n1Cc1ccc(C#N)cc1	-9.5*	i	i	-5	i	0.31	38%*	i	32%*
NC(=O)N/N=C/c1c(O)ccc2oc3c(c12)CCCC3	i	i	i	-14	i	-0.39	x	x	x
COc1ccccc1-n1c(SCc2cc(=O)oc3cc(O)ccc23)nc2ccccc2c1=O	-8.3*	i	i	-6	i	-0.15	32%*	i	i
Cc1ccccc1NC(=O)c1nn(C)c(C(=O)Nc2ccccc2C)c1[N+](=O)[O-]	i	i	i	-2	i	1.8	x	x	x
COC(=O)C1=C(N)Oc2cc(C)n(Cc3ccco3)c(=O)c2C1c1cccc(Cl)c1 (stereo not drawn)	-13*	i	i	-4	i	-0.17	46%*	i	45%*
COc1ccc(CNC(=O)CN(C(=O)CCC(=O)Nc2nccs2)c2ccc3c(c2)OCO3)cc1	i	i	i	-8	i	0.73	x	x	x
CCOC(=O)N1CCN(C(=O)c2ccc3c(=O)n(Cc4ccc(Cl)cc4)c(=S)[nH]c3c2)CC1	i	i	i	-13	i	0.35	x	x	x
COC(=O)c1cc(NC(=O)COC(=O)C2CCC2)cc(C(=O)OC)c1	i	i	i	-10	i	0.27	x	x	x
Cc1ccc(-c2nc(C(=O)NCC3CCCO3)cc3c2[nH]c2ccccc23)cc1 (stereo not drawn)	-17*	12*	i	-38	i	-1.2	65%*	i	33%*
COc1ccc(NS(=O)(=O)c2cccc(NC(=O)COc3ccccc3[N+](=O)[O-])c2)cc1	x	x	x	x	i	x	x	x	x
CC1=NN(c2ccc(Cl)cc2)C(=O)C1C(c1cccc(O)c1)c1c(C)[nH]n(-c2ccc(Cl)cc2)c1=O (stereo not drawn)	i	i	i	-3	i	-0.77	i	i	i
COc1ccc(C(=O)C(OC(=O)c2ccccc2)c2ccccc2)cc1 (stereo not drawn)	-14*	i	i	-6	i	-0.67	53%*	i	30%*
O=C(NN1C(=O)c2ccccc2C1=O)C1C2CCCCC21 (stereo not drawn)	i	i	i	-4	i	0.07	i	i	i
COCCCNC(=O)C1CCC(CNS(=O)(=O)c2ccc3c(c2)N(C(C)=O)CCO3)CC1 (stereo not drawn)	i	i	i	-12	i	1.5	x	x	x
CCOc1ccc2cc(/C=C/C(=O)c3ccco3)c(Cl)nc2c1	-12*	i	i	-8	-9.6*	-0.03	i	i	33%*
CN(C)CC/C=C1\c2ccc(F)cc2Sc2cc(F)c(Cl)cc21	i	i	i	-19	i	-3.5	i	45%*	i
O=C(CCCN1C(=O)/C(=C\c2ccccc2)SC1=S)N1CCOCC1	x	x	x	x	i	x	x	x	x
Cc1nn(-c2ccccc2)c(Cl)c1/C=N/Nc1nc2ccccc2n1C	i	i	i	-11	i	0.56	i	i	i
Cc1onc(-c2ccccc2)c1C(=O)NC1CC1	x	x	x	x	i	x	x	x	x
Cc1ccc(-c2ccc(/C=C3\C(=O)ON=C3c3ccccc3)o2)c([N+](=O)[O-])c1	i	i	8*	-48	i	-0.45	i	i	32%*
COc1ccc(-n2c(SCCC#N)nnc2-c2cc(Cl)ccc2OC)cc1Cl	-11*	i	i	-16	i	-0.37	29%*	i	41%*
CCc1nc(SCc2ccc(Cl)cc2)n[nH]1	i	i	i	-7	i	0.14	x	x	x
CC1=C(C(=O)OC(C)(C)C)C(c2cccc3ccccc23)NC(=O)N1 (stereo not drawn)	i	i	i	-8	i	-0.25	x	x	x
CCOc1ccc(CN(C)CC(=O)Nc2cc(C)c(C)cc2[N+](=O)[O-])cc1	i	i	i	-5	i	0.72	i	i	i
CC1Oc2cc3oc4c(O)c(O)ccc4c(=O)c3c(O)c2C1(C)C (stereo not drawn)	i	10*	i	-17	i	2.6	i	i	i
SMILES	KCNK9 inh	KCNQ1 inh	KCNQ1 pot	hERG protect	KCNK3 inh	Kir21 block	KCNK9 block conf	Kir2-1 spec	HEK293 Tl ctr
O=C1CC(N(CCc2ccccc2)C(=S)Nc2cc(Cl)ccc2Cl)C(=O)N1c1c(Cl)cccc1Cl (stereo not drawn)	-9.6*	i	i	-4	i	1	42%*	i	i
COc1ccccc1C1CC(=O)Oc2c(C(C)C)ccc(C)c21 (stereo not drawn)	x	x	x	x	i	x	x	x	x
COC(=O)C1=C(N)Oc2cc(C)n(CC3CCCO3)c(=O)c2C1c1ccc(Cl)c(Cl)c1 (stereo not drawn)	-9.1*	i	i	-13	i	-0.46	35%*	i	52%*
CCNCC(=O)N1c2ccccc2CCc2ccc(NC(=O)OCC)cc21	-11*	i	i	-11	i	-0.17	54%*	i	34%*
Cc1ccc(C(=O)NCN2CCN(c3ccccc3)CC2)cc1	x	x	x	x	i	x	x	x	x
Cc1ccc(C(=O)Nc2ccccc2C(=O)O)cc1S(=O)(=O)Nc1ccc(Br)cc1	i	6*	i	-15	i	0.57	i	i	i
Cc1ccc(CNC(=O)CS(=O)(=O)c2cn(CC(=O)N3CCOCC3)c3ccccc23)cc1	i	i	i	-4	i	-0.11	x	x	x
O=C(OCC(=O)N1CCc2ccccc21)c1c2c(nc3ccccc13)CCCC2	-13*	i	i	-5	i	-2.6	53%*	i	i
C[C@]12CCC[C@H](O1)c1c(cc3c(c1O)C(=O)c1c(O)cc(O)cc1C3=O)O2	-12*	14*	i	-5	-10*	0.05	58%*	i	42%*
COc1cc(C)ccc1N(CCCN1C(=O)c2cccc3cccc(c23)C1=O)C(=O)c1cccs1	-14*	i	i	-22	i	1.2	80%*	i	34%*
O=C(NCC(c1ccco1)N1CCc2ccccc21)C(=O)Nc1ccc(F)cc1F (stereo not drawn)	-14*	i	i	-8	i	-1.1	32%*	i	27%*
CC(=O)c1cccc(NC(=O)CNC(=O)c2sc3ccccc3c2Cl)c1	i	i	i	-16	i	-1.6	x	x	x

Source: PubChem
